UHRF1 MBD2 ctr: human UHRF1 methylated DNA binding inhibitors. UHRF1 binding to methylated oligo, TR-FRET. inhibition, % at 4.4 µM. actives 0.75% (n = 370,000); in the data active means inhibition above about 21%;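 further: UHRF1 SRA domain binding a hemimethylated CpG hairpin DNA probe; 0% = median of test compound wells and 100% = reference inhibitor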
rCAG RNA binder: molecules binding r(CAG) RNA repeats; actives 1.3% (n = 370,000); r(CAG) RNA repeat, TO-PRO-1 dye displacement fluorescence; inhibition, % at 3 µM; AID 651821;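 active means inhibition above the plate cutoff, the mean of all test compounds on that plate plus 3 SD, cut at about 35% in these data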;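 further: 0% = DMSO alone and 100% = 100 µM mitoxantrone as full dye displacement; higher means more dye released from RNA so lower well fluorescence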
ATG4B inh: inhibitors of human ATG4B cysteine protease. actives 0.51% (n = 340,000). Q9Y4P1. inhibition, % at 8.33 µM. ATG4B cleavage of LC3-PLA2, NBD-HPC fluorescence, 1 h; in the data active means inhibition above about 40%
CSN inh: inhibitors of human CSN-mediated cullin deneddylation. actives 0.38% (n = 360,000). inhibition, % at 12.5 µM. Purified CSN, SCF-Nedd8-OG deneddylation, fluorescence polarization. AID 651999;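 active means pattern-corrected inhibition above about 35%, with an unprinted fluorescence ratio check between 0.5 and 1.5, limit read from the data, passing the limit was not always enough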;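 further: 0% = enzyme with substrate and 100% = substrate without enzyme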
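assay system = purified human Csn5 enzyme expressed in HEK293T cells | amount = 0.24 nM enzyme | buffer or medium = Tris/NaCl/DTT buffer, pH 7.5 | reagent = 10 nM SCFSkp2-Nedd8OG | compound = one concentration, 12.5 µM, 0.25% DMSO | times = 90 min reaction at room temperature | signal = FP | read-out basis = % inhibition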
MBD2 inh: MBD2-methylated oligo binding inhibition; Q9UBB5; TR-FRET, MBD2 binding to methylated oligonucleotide; inhibition, % at 4.4 µM; actives 0.31% (n = 370,000); AID 686964; in the data active means inhibition above about 13%
Target sequence (Q9UBB5 whole entry, looked up): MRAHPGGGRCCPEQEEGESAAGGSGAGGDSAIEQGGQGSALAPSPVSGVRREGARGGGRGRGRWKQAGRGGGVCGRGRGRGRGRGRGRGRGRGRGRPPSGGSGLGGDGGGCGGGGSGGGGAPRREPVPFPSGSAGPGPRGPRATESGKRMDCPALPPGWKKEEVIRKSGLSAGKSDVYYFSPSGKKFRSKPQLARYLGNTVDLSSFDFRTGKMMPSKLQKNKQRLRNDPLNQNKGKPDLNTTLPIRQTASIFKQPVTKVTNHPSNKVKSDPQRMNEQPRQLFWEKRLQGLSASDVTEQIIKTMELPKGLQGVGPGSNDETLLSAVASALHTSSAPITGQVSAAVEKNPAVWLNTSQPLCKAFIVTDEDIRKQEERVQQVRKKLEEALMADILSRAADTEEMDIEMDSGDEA
LEDGF integ inh: blocks HIV-1 LEDGF/p75-dependent DNA integration | TR-FRET IN-LEDGF/p75 DNA integration, Eu/Cy5 | inhibition, % at 3.7 µM | actives 0.64% (n = 370,000) | AID 743269;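 active means inhibition above the screen-wide mean plus 3 SD, cut at about 13% in these data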;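 further: signal is the Cy5 over europium emission ratio at 671 and 618 nm; 0% = plate median of compound wells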
* marks the source's active call; other numbers are inactive results. This is a sample that favours compounds with a hit; in the whole collection about 3.1% have one here.

Screening CC(C)Oc1ccc(CCC(=O)N/N=C/c2ccncc2)cc1 returned UHRF1 MBD2 ctr 27*, rCAG RNA binder -6, ATG4B inh -3, CSN inh -6, MBD2 inh 0 and LEDGF integ inh -3.
For O=C(NCc1cccs1)O[C@H]1CC[C@@]23CCCN2C(=O)CCC[C@H]3C1 the results were UHRF1 MBD2 ctr -2, MBD2 inh 2 and LEDGF integ inh 3.
For CC1CCCCC1NC(=O)COC(=O)c1c2c(nc3ccccc13)/C(=C\c1ccco1)CC2 (stereo unspecified) the results were UHRF1 MBD2 ctr 20, rCAG RNA binder 54*, ATG4B inh 20, CSN inh 35, MBD2 inh 7 and LEDGF integ inh 27*.
Screening CCOC(=O)c1cc(-c2ccc(/C=C3/C(=O)N(c4ccc(C(=O)O)cc4)N=C3C)o2)ccc1Cl returned UHRF1 MBD2 ctr -1, rCAG RNA binder 4, ATG4B inh 37, CSN inh 31, MBD2 inh -8 and LEDGF integ inh 7.
`CC1=C(C(=O)N(C)C)CC(CC(=O)NCCCN(C)C)C(=O)N1CCC1=CCCCC1` (stereo unspecified) gave UHRF1 MBD2 ctr 21*, rCAG RNA binder -1, CSN inh -3, MBD2 inh 8 and LEDGF integ inh 1.
`N#CCC(=O)N/N=C/c1ccc(N2N=C(c3ccccc3)CC2c2ccccc2)cc1` (stereo unspecified) gave UHRF1 MBD2 ctr -5, rCAG RNA binder 18, ATG4B inh -14, CSN inh 39*, MBD2 inh -2 and LEDGF integ inh 2.
For COc1cccc(Cn2cc(COC(=O)NCCc3ccccc3)nn2)c1 the results were UHRF1 MBD2 ctr 0, rCAG RNA binder -2, MBD2 inh -3 and LEDGF integ inh -4.
For CC1=C2NC(N)=[N+](CC3CC3)C(Cc3ccccc3)[C@@H]2n2c(=O)n(-c3ccccc3)c(=O)n2C1 (stereo partly specified) the results were UHRF1 MBD2 ctr 0, rCAG RNA binder 15, MBD2 inh 4 and LEDGF integ inh -3.
Screening Cc1cccc(C)c1NC(=O)CN(C1CCCCC1)S(C)(=O)=O returned UHRF1 MBD2 ctr 28*, rCAG RNA binder -3, ATG4B inh 2, CSN inh -5, MBD2 inh 0 and LEDGF integ inh 0.
Screening CCOC(=O)[C@@]12CCCC3=C1N(CCC3)C(=O)[C@H]2CC(=O)NCc1ccc(C)o1 returned UHRF1 MBD2 ctr 0, rCAG RNA binder 2, MBD2 inh -5 and LEDGF integ inh -3.
Screening COc1ccc(C(C)=O)c2c1OCCO2 returned UHRF1 MBD2 ctr 54*, rCAG RNA binder 5, ATG4B inh -2, CSN inh -3, MBD2 inh 0 and LEDGF integ inh -1.
CC1=C/C(=C\c2ccc(Br)o2)C(=O)O1 was read as UHRF1 MBD2 ctr 53*, rCAG RNA binder 4, ATG4B inh 4, CSN inh 32, MBD2 inh 16* and LEDGF integ inh 11.
`O=C(CCc1ccccc1-c1ccccc1CCNC(=O)c1cccc(F)c1)NCc1ccccc1` gave UHRF1 MBD2 ctr 2, rCAG RNA binder 8, MBD2 inh 6 and LEDGF integ inh -3.
`CCCOc1ccccc1C1CC(=O)Nc2cc3c(cc21)OCCO3` (stereo unspecified) gave ATG4B inh -10 and CSN inh 0.
Screening Cn1c(CN2CCOCC2)nnc1SCC(=O)Nc1cccc(C(F)(F)F)c1 returned UHRF1 MBD2 ctr 0, rCAG RNA binder -1, ATG4B inh -6, CSN inh 1, MBD2 inh 0 and LEDGF integ inh -1.
`CCNC(=O)/C=C1\NC(C)(C)Cc2c1ccc1ccccc21` gave UHRF1 MBD2 ctr 22*, rCAG RNA binder -5, ATG4B inh 1, CSN inh 3, MBD2 inh 10 and LEDGF integ inh 0.
Screening CC(C)n1c(SCC(=O)NC2CCCCC2)nnc1-c1ccco1 returned UHRF1 MBD2 ctr 43*, rCAG RNA binder 0, ATG4B inh -7, CSN inh 0, MBD2 inh -5 and LEDGF integ inh 4.
Screening COc1ccc(CN2CCNC(=O)C2CC(=O)N(C)CC2CCOCC2)cc1OC (stereo unspecified) returned UHRF1 MBD2 ctr 0, rCAG RNA binder 1, ATG4B inh -3, CSN inh 1, MBD2 inh -3 and LEDGF integ inh 2.
`COc1ccc(S(=O)(=O)N2CCSC2c2ccccc2)cc1` (stereo unspecified) gave UHRF1 MBD2 ctr 69*, rCAG RNA binder -3, ATG4B inh 37, CSN inh -3, MBD2 inh 2 and LEDGF integ inh 1.
Screening COC(=O)C1CN(C2CCCC2)CCS(=O)(=O)N1Cc1ccccc1 (stereo unspecified) returned UHRF1 MBD2 ctr 3, rCAG RNA binder 2, MBD2 inh 5 and LEDGF integ inh 1.
CCc1ccc(N2C(=O)Cc3c2nc(N)c(C#N)c3N)cc1 was read as UHRF1 MBD2 ctr 3, rCAG RNA binder 16, ATG4B inh -16, CSN inh 9, MBD2 inh 5 and LEDGF integ inh -4.
`COC(=O)c1c[nH]n2c(=O)c(Cl)c(C)nc12` gave UHRF1 MBD2 ctr 1, rCAG RNA binder 1, ATG4B inh -4, CSN inh 1, MBD2 inh -4 and LEDGF integ inh 1.
For Cc1cccc(-c2cccc3c4c([nH]c23)[C@@H]2C[C@H](N(C)C(=O)c3ccccc3C)[C@H]([C@H](C)O)C(=O)N2CC4)c1 the results were UHRF1 MBD2 ctr -1, rCAG RNA binder 8, MBD2 inh -3 and LEDGF integ inh 2.
For O=C(OCC(=O)N1CCc2ccccc21)c1ccc([N+](=O)[O-])o1 the results were UHRF1 MBD2 ctr 5, rCAG RNA binder 3, ATG4B inh -5, CSN inh -5, MBD2 inh 3 and LEDGF integ inh 16*.
For O=C(CSc1nnc(-c2cccs2)n1Cc1ccco1)Nc1ccc(OCc2ccccc2)cc1 the results were UHRF1 MBD2 ctr 1, rCAG RNA binder 9, MBD2 inh -2 and LEDGF integ inh 3.
For CC(=O)N1CCc2cc(S(=O)(=O)NCCC(=O)Nc3cccc(C)c3)ccc21 the results were UHRF1 MBD2 ctr 22*, rCAG RNA binder 0, ATG4B inh 5, CSN inh -1, MBD2 inh 6 and LEDGF integ inh -1.
`O=C(Nc1ccc(NC(=O)c2cc([N+](=O)[O-])ccc2N2CCOCC2)cc1)c1cccs1` gave UHRF1 MBD2 ctr 23*, rCAG RNA binder 17, ATG4B inh -10, CSN inh 7, MBD2 inh 9 and LEDGF integ inh -2.

Screening results deposited in PubChem BioAssay by several laboratories.
